Measured values published in ChEMBL document CHEMBL3526142, “Biotransformation of a novel antimitotic agent, I-387, by mouse, rat, dog, monkey, and human liver microsomes and in vivo pharmacokinetics in mice” (Drug Metab Dispos, 2011).

Tests used:
[1] = tested on: Liver microsome; experiment: Drug level in rat liver microsomes assessed as compound retention time treated with 0.5 uM I-387 after 2 hrs by LC-MS/MS analysis; assay type: ADME
Method in brief: (§1)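 Pooled liver microsomes (1 mg/ml protein) incubated with 0.5 µM substrate and 3 mM NADPH in 65 mM potassium phosphate, pH 7.4, 1% methanol, at 37°C for 2 h. Stopped with ice-cold acetonitrile containing internal standard, centrifuged. Supernatant analysed by LC-MS/MS on a C18 column, 15-min gradient, with product ion scans for metabolite identification.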

[2] = Drug level in monkey liver microsomes assessed as compound retention time treated with 0.5 uM I-387 after 2 hrs by LC-MS/MS analysis; assay type: ADME, Macaca mulatta; conditions: rhesus monkey; method in brief: as §1
[3] = tested on: Liver; experiment: Drug level in mouse liver microsomes assessed as compound retention time treated with 0.5 uM I-387 after 2 hrs by LC-MS/MS analysis; assay type: ADME; method in brief: as §1
[4] = Retention time of the compound at 0.5 uM by LC-MS/MS analysis; assay type: physicochemical
Method in brief: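 After a 2 h incubation at 37°C with liver microsomes (1 mg/ml protein, 3 mM NADPH, 0.5 μM substrate, pH 7.4 phosphate buffer), samples were quenched with acetonitrile and centrifuged. Supernatant separated on a C18 column (15 min run, linear gradient 100% A to 100% B over 7 min) with LC-MS/MS ion trap detection.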

[5] = tested on: Liver microsome; experiment: Drug level in human liver microsomes assessed as compound retention time treated with 0.5 uM I-387 after 2 hrs by LC-MS/MS analysis; assay type: ADME; method in brief: as §1
[6] = tested on: Liver microsome; experiment: Drug level in dog liver microsomes assessed as compound retention time treated with 0.5 uM I-387 after 2 hrs by LC-MS/MS analysis; assay type: ADME, Canis lupus familiaris; method in brief: as §1

## COc1cc(C(O)c2cccc(-c3cc4ccccc4[nH]3)c2)cc(OC)c1OC (stereo unspecified)
[1]
  Drug metabolism: metabolite_detected
[2]
  Drug metabolism: metabolite_detected
[3]
  Drug metabolism: metabolite_detected
[4]
  Retention_time: 10.5 min
[5]
  Drug metabolism: metabolite_detected
[6]
  Drug metabolism: metabolite_detected
